From article PMC11245987 (Computational and Structural Biotechnology Journal, 2024) come the findings set out here.

Assay [1] deals with T1, CTSL (Homo sapiens, UniProt P07711). As to the kind of experiment: CTSL activity test, cell-free system. Type of assay: biochemical. To be noted: for inhibition at 100 µM: read-out: inhibition of CTSL.
Assay [2] deals with T1, CTSL. As to the kind of experiment: Enzyme kinetics of CTSL. The format is biochemical. To be noted: for inhibition mechanism: 6.25 µM to 100 µM, both Km and Vmax decreased. The method, boiled down: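 A standard-curve conversion factor turned signal into velocity. Values were corrected by subtracting the […] and fitted to Michaelis-Menten. Lineweaver–Burk plots gave the inhibition mechanism. Mean ± SEM.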

T1 sequence (P07711 114-288 limits assumed): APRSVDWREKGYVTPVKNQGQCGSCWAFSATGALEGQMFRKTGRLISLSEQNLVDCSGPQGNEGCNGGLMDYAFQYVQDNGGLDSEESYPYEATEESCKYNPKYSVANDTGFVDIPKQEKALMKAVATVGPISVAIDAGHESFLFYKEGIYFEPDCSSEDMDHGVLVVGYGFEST
T1 sequence (P07711 292-333 limits assumed): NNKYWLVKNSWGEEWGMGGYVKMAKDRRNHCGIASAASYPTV

Broadly, the inhibition is the drop in the measured response relative to a control, in per cent. Take `COc1cc(O)cc(O)c1C(=O)/C=C/c1ccccc1` [(E)-Cardamonin]: the inhibition at 100 µM in assay [1] is over 90%.

For the molecule `O=C(N[C@H](COC(=O)[C@H](Cc1ccccc1)NC(=O)c1ccccc1)Cc1ccccc1)c1ccccc1` [Asperphenamate], in assay [1], the inhibition at 100 µM was over 90%.

The term IC50 denotes the concentration that inhibits the measured activity by half. The molecule `CC1(C)CCC2=C(O1)c1ccccc1C(=O)C2=O` [Beta-Lapachone] came in with an IC50 in assay [1] of 9.6 µM. The inhibition at 100 µM in assay [1] is over 90%. Moreover, the inhibition mechanism entry in assay [2] is on record as “uncompetitive inhibition mechanism”. Further, the Vmax turned out to be 194.8 ± 9.2 Rlu/min in assay [2] (inhibitor 6.25 μM); 181.3 ± 32.9 Rlu/min in assay [2] (inhibitor 12.5 μM); 136.9 ± 27.6 Rlu/min in assay [2] (inhibitor 25 μM); 103.1 ± 2.2 Rlu/min in assay [2] (inhibitor 50 μM); 39.9 ± 0.2 Rlu/min in assay [2] (inhibitor 100 μM).

For `Cc1c(O)c(C)c2c(c1O)C(=O)C[C@@H](c1ccc(O)cc1)O2` [Farrerol], in assay [1], the inhibition at 100 µM is over 90%.

Take `COc1cc(O)c(C(=O)/C=C/c2ccccc2)c(OC)c1` [Flavokawain B]: the inhibition at 100 µM in assay [1] is over 90%.

Regarding `O=C(/C=C/c1ccc(O)cc1)c1c(O)cc(O)cc1O` [Naringenin chalcone], the inhibition at 100 µM in assay [1] was over 90%.

Regarding `O=CCc1ccccc1` [Phenylacetaldehyde], the inhibition at 100 µM in assay [1] is over 90%.

Regarding `CC1=CC(=O)c2c(O)cccc2C1=O` [Plumbagin], the midpoint of inhibition in assay [1], the IC50, lay at 31.3 µM. Moreover, the inhibition at 100 µM in assay [1] is over 90%. Also, the inhibition mechanism result in assay [2] is “uncompetitive inhibition mechanism”. Besides, the Vmax in assay [2] (inhibitor 6.25 μM) is reported as 321.7 ± 13.9 Rlu/min; in assay [2] (inhibitor 12.5 μM), 277.5 ± 15.6 Rlu/min; in assay [2] (inhibitor 25 μM) it was 270.5 ± 11.2 Rlu/min; in assay [2] (inhibitor 50 μM), 216.8 ± 20.5 Rlu/min; in assay [2] (inhibitor 100 μM), 12.3 ± 2.4 Rlu/min.
